In ChEMBL document CHEMBL4513216, “Probing the Open Global Health Chemical Diversity Library for Multistage-Active Starting Points for Next-Generation Antimalarials” (ACS Infect Dis, 2020):

Experiment: Toxicity liver stage against HepG2, at 10uM
Assay type: cell-based
Parameters: test concentration 10 uM, cell line HepG2-A16-CD81EGFP
Details: human, HepG2-A16-CD81EGFP cells; read-out: INHIBITION
In short: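 Uninfected HepG2-A16-CD81EGFP cells, 3 × 10^3 per well, 1536-well, plated on prespotted compound at 10 μM final, parasite-free screening media added to match infected plates; puromycin 10 μM positive, DMSO 0.5% negative; run in parallel with 48 h PbLuc assay at 37 °C, 5% CO2; viability by CellTiter-Glo luminescence, normalized to controls.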

In order of rising cytotoxicity at 10 µM:
1. CC1(C)[C@@H]2CC=C(CN3CCCn4nc(CNS(C)(=O)=O)cc4C3)[C@H]1C2  -46%
2. FC(F)(F)CCc1ccnc(N2CCN(Cc3ccccn3)CC2)n1  -27%
3. CO[C@H]1CN(Cc2ccc(F)cc2)CC[C@@]12CCCO2  -24.5%
4. CNC(=O)c1cn[nH]c1C1CCN(Cc2cn(C)nc2C)C1 (configuration not stated)  -24.3%
5. Cn1nccc1CCC(=O)N1CCCC(c2cnccn2)C1 (configuration not stated)  -22.7%
6. Cc1oc(C)c(C(=O)NCc2ccccc2CN(C)C)c1C  -16.9%
7. Cc1ccccc1C(=O)NCCCN1CCc2ccccc2C1  -16.5%
8. CCn1nc2c(cc1=O)CN(Cc1nnc(C3CC3)o1)CC2  -16.2%
9. CC1CCc2nc(O)c(C(=O)NCCN(C)C)cc2C1 (configuration not stated)  -13.8%
10. Cn1nccc1C(=O)N1C[C@@H]2CC[C@H](Oc3cccc(F)c3)[C@@H]2C1  -13.8%
11. CC(NCc1cc(F)ccc1F)c1ccc(OCC(=O)NC2CC2)cc1 (configuration not stated)  -13.2%
12. Cn1cc(-c2nnc3sc(C4CCC4)nn23)cn1  -13%
13. CC(C)(C)c1ncc(S(C)(=O)=O)c(C2CCCNC2)n1 (configuration not stated)  -12.7%
14. COCCn1ccc(NC(=O)Nc2cccnc2)n1  -12.3%
15. COc1ccc(C(=O)C2CCCN(CCCn3cccn3)C2)c(OC)c1 (configuration not stated)  -12.2%
16. NC(=O)C1CCN(CC(=O)N2CCCC2c2ccsc2)CC1 (configuration not stated)  -11.4%
17. CCOCc1ccc(CNC(=O)N2CCC(C(N)=O)C2)cc1 (configuration not stated)  -11.4%
18. CC1CN(CC(=O)Nc2nncs2)CCN1Cc1nccn1C (configuration not stated)  -11.2%
19. Cn1nc2c(cc1=O)CN(Cc1nc(C3CC3)no1)CC2  -10.8%
20. Cc1nn(C)c(Oc2ccc(Cl)cc2)c1CN1CC[C@H](CO)[C@@H](O)C1  -10.5%
21. Cn1cnc(S(=O)(=O)NCCC(O)c2ccc3c(c2)OCO3)c1 (configuration not stated)  -8.71%
22. COc1ccc(CCN2CCN(C(=O)c3scnc3C)CC2)cc1  -8.31%
23. Nc1nccnc1C(=O)NCCCNc1ccc(C(F)(F)F)cn1  -8.16%
24. CC(Cn1cccn1)NCc1ccc(Cl)s1 (configuration not stated)  -8.12%
25. CCc1noc(CN2CCN(C(=O)COC)CC2)n1  -8.09%
26. C=C(C)CN(CC)Cc1nc(C2CC2)no1  -7.51%
27. Cc1nc(C)n(CC2CCCN2CCCOc2ccc(F)cc2)n1 (configuration not stated)  -6.72%
28. Cc1ccccc1[C@@H]1CN(Cc2nc3ncccn3n2)C[C@H]1C(=O)O  -6.55%
29. Cn1cnc(S(=O)(=O)NCC(O)c2ccc3c(c2)CCO3)c1 (configuration not stated)  -6.28%
30. Cc1nc(C)c(C)c(N2CCC(O)(c3ccc(F)cc3)CC2)n1  -6.08%
31. Cn1ncnc1CNC1CCCc2cc(F)ccc21 (configuration not stated)  -5.62%
32. Cc1cc(C)nc(N2CCC(C(=O)O)(n3ccc(C(C)(C)C)n3)CC2)n1  -5.6%
33. COCCN1CCN(CCCS(C)(=O)=O)CC1C (configuration not stated)  -5.5%
34. CN(CCc1cccs1)C(=O)Nc1ccc2c(c1)C(=O)N(C)CC2  -5.44%
35. CN(Cc1cc(F)ccc1F)CC(C)(CO)CO  -5.38%
36. Cc1nn(C)c(C)c1C1CCCN1CC(=O)NC(C1CC1)C1CC1 (configuration not stated)  -5.38%
37. O=C(CC1CCCCC1)NC1CCCc2nc(N3CCOCC3)ncc21 (configuration not stated)  -5.24%
38. COCCC(=O)N1CC[C@@H](N(C)C)[C@@H]1Cc1ccccc1  -5.05%
39. CC(C)c1nnc2n1CCN(C(=O)CN1CCc3sccc3C1)C2  -4.97%
40. CC(=O)N1CCCN(C(=O)NCc2ccc(Cl)s2)CC1  -4.02%
41. CN(Cc1ccccc1)CC(C)(C)NC(=O)c1cnns1  -3.67%
42. CC(=O)N(Cc1noc(C2CC2)n1)C1CCN(Cc2cccnc2)C1 (configuration not stated)  -3.36%
43. Cn1cnnc1CNC(=O)Nc1cc(C(F)(F)F)c[nH]c1=O  -3.2%
44. CS(=O)(=O)NC[C@H]1Cn2c(-c3ccccc3)cnc2CO1  -2.96%
45. CC(C)CC(C)(CNC(=O)c1cnccn1)NC(=O)c1cnccn1 (configuration not stated)  -2.71%
46. Cc1cnc(-c2nc(C3CCCN(Cc4ccccc4C)C3)no2)cn1 (configuration not stated)  -2.33%
47. Cc1ccc(C(=O)NS(=O)(=O)c2cc(Br)ccc2C)c(=O)[nH]1  -2.27%
48. CC(C)c1nc2c(n1C)CCN(Cc1nc(-c3ccoc3)no1)C2  -2.06%
49. Cc1nc(C)n(CC2CCCN2CC(=O)Nc2ccncc2)n1 (configuration not stated)  -1.73%
50. Cc1cnn(CC2CCCN2Cc2noc(C(C)C)n2)c1 (configuration not stated)  -1.67%
51. O=C1CC(c2cccs2)c2sc(C(=O)O)c(-c3ccccc3)c2N1 (configuration not stated)  -1.66%
52. COCCN(Cc1ccc(C)o1)C(=O)Nc1nnc2ccccn12  -1.59%
53. Cc1ccc(C(=O)N2C[C@H](OCc3cccnc3)[C@H]3COC[C@H]32)cn1  -1.52%
54. COc1cccc2ccc(CN3CCN(c4ccncc4)CC3)nc12  -1.36%
55. Cn1c(Cl)cnc1CN1CCCC1c1ccc2c(c1)OCCO2 (configuration not stated)  -1.29%
56. CN(C)CC1CN(Cc2coc(-c3ccccc3Cl)n2)CCO1 (configuration not stated)  -1.15%
57. c1cc(-c2noc(CN3CCn4c(nnc4C4CC4)C3)n2)co1  -0.986%
58. O=C(c1ccc(F)c(F)c1)N1CCCSCC1CN1CCCC1 (configuration not stated)  -0.524%
59. O=S(=O)(c1ccc(F)c(F)c1)N1CCCC(c2nccs2)C1 (configuration not stated)  -0.523%
60. CC(C)C(Sc1nnnn1C1CC1)C(=O)NCc1cccnc1 (configuration not stated)  -0.267%
61. COc1ccc(CCNC(=O)C2CCCOC2)c(Cl)c1 (configuration not stated)  0.0357%
62. COCCNC(=O)c1cc(COc2cncc(Cl)c2)on1  0.141%
63. Cc1cnn(CC(C)NCc2cc(C#N)ccc2F)c1 (configuration not stated)  0.224%
64. N#Cc1cccc(CN2C(=O)C3(CCNCC3)Nc3ccccc32)c1  0.529%
65. Cc1noc(C)c1CN1CCC2(CC1)NC(=O)CC2c1ccncc1 (configuration not stated)  0.635%
66. CN(CCC#N)C(=O)C(C)(C)Oc1ccc(C(N)=O)cc1  0.676%
67. CC(=O)N1CCCC(c2ccc(C(=O)NC3CCCC3)cn2)C1 (configuration not stated)  0.692%
68. CN1CCO[C@@H]2CN(S(=O)(=O)c3ccccc3)C[C@@H]2C1  0.93%
69. COc1ccc(C(C)(C)C(=O)NCc2n[nH]c(=O)[nH]2)cc1  1.07%
70. Cc1n[nH]c(=O)c2c(NC(=O)CN3CCC(O)CC3)oc(C)c12  1.17%
71. CCN(Cc1cc(Cl)c(O)c(OC)c1)Cc1nc(COC)no1  1.29%
72. CCCN(CCc1cccc(F)c1)c1ccc2nnnn2n1  1.44%
73. COCCN(C)Cc1cc(Cl)ccc1OCC(O)CN1CCCCCC1 (configuration not stated)  1.76%
74. CCOCCCNc1cc(C)nn2cnnc12  2.21%
75. O=C(c1ccco1)N1C[C@H]2CCCN(CC3CC3)[C@H]2C1  2.36%
76. O=C(c1cnc(C2CC2)s1)N1CCCCC1Cn1cccn1 (configuration not stated)  2.43%
77. Cc1cc(-c2cc(S(=O)(=O)N3C[C@H](C4CC4)[C@@H](N)C3)c(C)s2)[nH]n1  2.47%
78. COc1ccccc1OC1(C(=O)O)CCN(c2cc(C)nc(C)c2)CC1  2.65%
79. CCc1[nH]c2c(CNC(=O)C3CNC(=O)C3)cc(C)cc2c1C (configuration not stated)  2.75%
80. CCn1ncc(CNc2[nH]cnc3nncc2-3)c1C  2.76%
81. Cn1ccc(C(=O)N2CCN(CC(O)C(C)(C)C)CC2)cc1=O (configuration not stated)  2.76%
82. CN(C)C(=O)c1n[nH]c2c1CN(CC1CCCCC1)C2  2.86%
83. CN(C)Cc1cc(CC2(NCc3ccccc3Cl)COC2)no1  4.14%
84. CC(C)(C(=O)N[C@@H]1CCC[C@@H](O)[C@@H]1O)c1cccc(F)c1  4.79%
85. COc1ccc2c3c1CN(C(=O)N(C)C)CC3=CC(C)(C)CO2  5.21%
86. COc1cccn(CC(=O)N(C)CCCOc2c(C)cccc2C)c1=O  5.27%
87. CCc1noc(CS(=O)(=O)Cc2nc(Cc3ccccc3)no2)n1  5.45%
88. O=C(N[C@@H]1CCNC[C@H]1O)c1ccc(F)c(F)c1  5.79%
89. CNC(=O)[C@@H](CC(C)C)N1CCC[C@H]1C(=O)N(C)Cc1ccccc1  6.14%
90. COc1ccc(F)cc1NC(=O)NCC1(C)COC1  6.26%
91. COCCN(Cc1ccoc1)S(=O)(=O)c1ccc(OC)c(Cl)c1  6.27%
92. COc1ccc(C)cc1CN1CCCC1Cn1nc(C)nc1C (configuration not stated)  6.57%
93. CN1CCN(C(=O)N2CCCC(c3nccn3CC3CCC3)C2)CC1 (configuration not stated)  6.64%
94. OCc1ccc(CN2CCC(n3cc(-c4ccsc4)nn3)CC2)o1  6.77%
95. CCC(CO)N(Cc1ccco1)Cc1c(C)nn(C)c1Cl (configuration not stated)  7.4%
96. COCC[C@]1(O)CCN(CC(=O)NCc2ccccn2)C[C@H]1C  7.8%
97. CCN(Cc1cc(=O)n2cc(Br)ccc2n1)C1CC1  7.95%
98. CCN(CCO)Cc1cn(-c2cccc(F)c2)nc1-c1ccc(C)o1  8.32%
99. COc1cccc(CNC2CCCOc3cc(C)ccc32)n1 (configuration not stated)  8.53%
100. Cc1nc2sccn2c1C(=O)N1CCn2nc(C(=O)NC3CC3)cc2C1  9.63%
101. CN(Cc1ccccc1)C(=O)CN1CCCCC1Cn1cncn1 (configuration not stated)  10.4%
102. FC(F)(F)c1cc(-c2cccs2)nc(N2CCN3CCCC3C2)n1 (configuration not stated)  10.7%
103. Cc1nc(CNC(=O)NC2CCN(c3ncccc3Cl)C2)no1 (configuration not stated)  11.9%
104. Cc1ccc(S(=O)(=O)N2C[C@H]3C[C@H](NC(=O)c4cscn4)[C@H]3C2)cc1  12%
105. Cc1cnc(N2CCn3cc(CNC(=O)CC4CC4)nc3C2)nc1  12.3%
106. O=C(NC(CO)CO)c1coc(COc2cccc(F)c2)n1  12.5%
107. CC(NCc1ccc(F)cc1)c1ccc(S(C)(=O)=O)cc1 (configuration not stated)  12.6%
108. CCCNc1ncc(CN2CCN(C)C(=O)C2C)cn1 (configuration not stated)  12.9%
109. N#Cc1ccccc1Cn1cncn1  13.1%
110. CN1CCC(c2nnc(CN3CCCCC3)n2C)CC1  16.4%
111. Cn1cc(I)c(C(=O)NC2CCCCC2)n1  18.1%
112. COCCn1cc(C(=O)N2CCCC2c2cccs2)c2ccccc21 (configuration not stated)  23.7%
